Compound activity from PubChem BioAssay.
Tn7 DDE FP – DD(E)-Tn7 binding inhibition, primary FP screen; P02675; FP displacement of FITC-Tn7 peptide from fibrin DD(E); 0% = median of compound wells per plate; inhibition, % at 8.3 µM; 370,000 tested, 0.13% active; AID 720508;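 active = inhibition above the mean of compounds falling within the control limits plus 3 SD of them, cut at about 14% in these data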
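assay system = human clot-derived fibrin DD(E) complex | quantity = Fibrin-DD(E) at 2 µM final | timing = 10 min preincubation, 3 h with tracer, room temperature | signal = fluorescence polarization | measure = percent inhibition | benchmarks = high control wells with 10 µM unlabelled Aha-Tn7 peptide (full inhibition) | replicates = singlicate testing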
ABCG2 block – blocks JC-1 efflux by human ABCG2 transporter | inhibition, % at 6.6 µM | 190,000 tested, 0.1% active | AID 1325 | IgMXP3 cells, flow cytometry;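 active = inhibition above 80%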
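Test system: IgMXP3 cells (ABCG2) mixed with DDAO far-red-labelled CCRF-Adr cells (ABCB1). Reagent: JC-1 transporter substrate. Compound dosing: single test compound dose, 6.6 µM final. Times: 10 min compound exposure, 25 °C. Detection: flow cytometry of retained JC-1 fluorescence. Read-out basis: efflux inhibition in percent versus controls. Controls: nicardipine and DMSO wells.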
Insulin prom up – MIN6 insulin promoter up-regulation; 190,000 tested, 0.3% active; MIN6 insulin promoter-GFP reporter, high-content imaging; hits give high values; AID 1625; z-score at 5 µM;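 active = z-score above 3 at 5 µM with at least 500 cells counted in the well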
Tn6 DDE FP – inhibitors of Tn6 peptide binding to human fibrin DD(E); P02675; Fibrin DD(E) TRITC-Tn6 fluorescence polarization displacement; inhibition, % at 8.3 µM; 370,000 tested, 0.21% active;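 active = inhibition above a per-campaign cutoff: mean of compounds within control limits plus 3 SD, cut at about 15% in these data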
ABCB1 inh – human ABCB1 inhibition, ABCG2 as counter-screen | P08183 | CCRF-Adr cells, JC-1 efflux, flow cytometry | inhibition, % at 6.6 µM | 190,000 tested, 0.067% active | AID 1326; in the data active = inhibition above about 40%;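 also: higher value means more JC-1 retained so stronger ABCB1 efflux block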
GRK2 inh – inhibitors of human GRK2 displacing RNA aptamer; bead flow cytometry, FAM-aptamer displacement from GRK2; 330,000 tested, 0.59% active; AID 488847; inhibition of aptamer binding, % at 10 µM;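 active = inhibition of aptamer binding above 40%, roughly 3 SD of noise, on plates passing a quality check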;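 also: median bead fluorescence of bound FAM aptamer so fluorescent compounds give negative values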
Target sequence (P25098 whole entry, looked up): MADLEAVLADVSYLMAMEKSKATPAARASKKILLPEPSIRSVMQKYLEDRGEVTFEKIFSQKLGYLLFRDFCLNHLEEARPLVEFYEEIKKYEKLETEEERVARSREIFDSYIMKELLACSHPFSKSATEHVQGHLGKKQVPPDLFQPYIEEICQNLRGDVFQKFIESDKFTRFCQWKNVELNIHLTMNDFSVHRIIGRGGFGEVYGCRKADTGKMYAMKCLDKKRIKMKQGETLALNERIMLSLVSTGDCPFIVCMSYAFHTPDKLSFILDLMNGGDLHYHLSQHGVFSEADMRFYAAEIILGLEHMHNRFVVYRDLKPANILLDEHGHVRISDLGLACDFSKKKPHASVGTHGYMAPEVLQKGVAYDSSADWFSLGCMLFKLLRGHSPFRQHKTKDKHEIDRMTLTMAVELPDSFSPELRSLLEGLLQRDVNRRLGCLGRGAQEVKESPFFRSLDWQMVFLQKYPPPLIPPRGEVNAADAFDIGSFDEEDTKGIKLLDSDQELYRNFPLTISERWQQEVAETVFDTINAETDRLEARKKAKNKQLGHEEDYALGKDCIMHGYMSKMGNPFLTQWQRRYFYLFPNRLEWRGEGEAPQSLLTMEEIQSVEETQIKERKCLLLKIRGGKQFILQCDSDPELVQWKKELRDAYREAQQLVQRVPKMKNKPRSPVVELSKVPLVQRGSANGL
GRK2 inh confirm – confirmation of human GRK2 inhibitors displacing RNA aptamer | shares compounds with GRK2 inh | aptamer displacement, % at 10 µM | 2,000 tested, 4% active | bead-bound GRK2, FAM-aptamer displacement, flow cytometry | AID 504451;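 active = aptamer displacement above 40%, near three times the noise of non-fluorescent compounds, on plates passing quality checks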;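 also: negative values mostly reflect intrinsic compound fluorescence rather than true enhancement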
Aptamer quench – quenches fluorescent RNA aptamer, GRK2 hit artifact | 110 tested, under 10 active | Fluorescent RNA aptamer beads, quenching, flow cytometry; hits give high values | shares compounds with GRK2 inh | fluorescence change (kMESF span), kMESF (concentration not given with the values) | AID 504521;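 active = compounds whose bead fluorescence drops by more than 37 kMESF across the dose range, marking them as dye quenchers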
FAM quench CP1 – counter-screen for GRK2 aptamer inhibitors: fluorescent aptamer quenchers. shares compounds with GRK2 inh. Carboxyfluorescein RNA aptamer on beads, flow cytometry quenching; hits give low values. fluorescence response (% of DMSO), % at 10 µM. 2,000 tested, under 10 active. AID 504580;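 active = compounds that quench the bead-bound fluorescent RNA probe, cutting fluorescence to under half of the solvent control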;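 also: counterscreen run without GRK2 so only probe quenching by compound is measured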
Tn7 DDE conf – confirmation of inhibitors of Tn7 binding to human fibrin DD(E); shares compounds with Tn7 DDE FP; FP displacement of TRITC-Tn7 peptide from DD(E); 0% set at plate's compound-well median; inhibition, % at 8.3 µM; 460 tested, 5% active; AID 720628;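 active = inhibition above the campaign cutoff, the mean of compounds within control limits plus 3 SD, cut at about 14% in these data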;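 also: displacers lower polarization since freed probe rises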
Tn7 DDE ctr – counter-screen for inhibitors of Tn7 peptide binding to fibrin DD(E) | 460 tested, 3% active | inhibition, % at 8.3 µM | shares compounds with Tn7 DDE FP | TRITC-Tn7 probe displacement, fluorescence polarization;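 active = inhibition above the cutoff, the mean of compounds lying between the control bounds plus 3 SD of those compounds, cut at about 17% in these data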
Tn6 DDE ctr – counter-screen for inhibitors of Tn6 peptide binding to fibrin DD(E); AID 720621; shares compounds with Tn6 DDE FP; inhibition, % at 8.3 µM; 680 tested, 2% active; TRITC-Tn6 fluorescence polarization displacement; 0% = median of compound wells, not DMSO;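 active = inhibition above the mean of test compounds lying between the control limits plus 3 SD of those, cut at about 14% in these data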
Tn6 DDE conf – DD(E)-Tn6 binding inhibition, FP confirmation | shares compounds with Tn6 DDE FP | FP displacement of TRITC-Tn6 peptide from DD(E); 0% = per-plate median of test wells | inhibition, % at 8.3 µM | 680 tested, 10% active;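 active = inhibition above the mean of compounds lying within the control limits plus 3 SD, cut at about 16% in these data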
Numbers stand for hits. Sampled rows, rich in hits. Any-hit rate of the full collection: about 0.99%.

Cc1cc2cc(CNC(=O)Nc3cccc(Cl)c3)ccc2n1C was read as Tn7 DDE FP inactive, ABCG2 block inactive, Insulin prom up inactive, Tn6 DDE FP 70, ABCB1 inh inactive, GRK2 inh 44, GRK2 inh confirm inactive, FAM quench CP1 inactive, Tn6 DDE ctr inactive and Tn6 DDE conf 18.
COc1cc(C(c2c(C(=O)O)[nH]c3ccccc23)c2c(C(=O)O)[nH]c3ccccc23)ccc1OCc1ccccc1 was read as Tn7 DDE FP inactive, Tn6 DDE FP inactive and GRK2 inh inactive.
O=C(NCCc1ccc(F)cc1)c1cccc2c1C(=O)c1ccc(N3CCC(Cc4ccccc4)CC3)cc1S2(=O)=O was read as GRK2 inh inactive, GRK2 inh confirm inactive and FAM quench CP1 inactive.
Screening COc1ccc(-c2cc(C(=O)Nc3cccc(C(C)=O)c3)no2)cc1 returned Tn7 DDE FP inactive, ABCG2 block inactive, Insulin prom up inactive, Tn6 DDE FP inactive, ABCB1 inh inactive, GRK2 inh inactive, GRK2 inh confirm inactive and FAM quench CP1 inactive.
`CC(=O)Nc1nc2cc([N+](=O)[O-])ccc2s1` gave Tn7 DDE FP inactive, Tn6 DDE FP inactive and GRK2 inh inactive.
`CC(Nc1nc(-c2ccc(F)cc2)cs1)c1nc2cc(Cl)c(N3CCCCC3)cc2n1CCOCCO` (centres undefined) gave Tn7 DDE FP inactive, Tn6 DDE FP inactive, GRK2 inh inactive, GRK2 inh confirm inactive and FAM quench CP1 inactive.
For Cc1cc(C)cc(Nc2c(F)c(F)c(F)c(F)c2C(=O)O)c1 the results were Tn7 DDE FP inactive, ABCG2 block inactive, Insulin prom up inactive, Tn6 DDE FP inactive, ABCB1 inh inactive, GRK2 inh 89, GRK2 inh confirm inactive and FAM quench CP1 inactive.
Screening Cc1cc2ccccc2n1CCNC(=O)c1ccc(S(=O)(=O)N2CCCCC2)cc1 returned Tn7 DDE FP inactive, ABCG2 block inactive, Insulin prom up inactive, Tn6 DDE FP 62, ABCB1 inh inactive, GRK2 inh 83, GRK2 inh confirm 84, Aptamer quench inactive, FAM quench CP1 inactive, Tn6 DDE ctr inactive and Tn6 DDE conf 31.
Screening COCCCNC(=O)CNC(=O)c1nn(-c2ccc(OC)cc2OC)c(=O)c2ccccc12 returned Tn7 DDE FP inactive, Tn6 DDE FP inactive, GRK2 inh inactive, GRK2 inh confirm inactive and FAM quench CP1 inactive.
For COc1cc(NC(=O)C2CCCO2)c(C(=O)O)cc1OC (centres undefined) the results were ABCG2 block inactive, Insulin prom up inactive, ABCB1 inh inactive, GRK2 inh inactive, GRK2 inh confirm inactive and FAM quench CP1 inactive.
COc1ccccc1OCC(=O)N1CCN(c2ccccc2OC)CC1 was read as Tn7 DDE FP 19, ABCG2 block inactive, Insulin prom up inactive, Tn6 DDE FP inactive, ABCB1 inh inactive, GRK2 inh inactive, Tn7 DDE conf inactive and Tn7 DDE ctr inactive.
For O=S(=O)(N[C@@H]1CCCC[C@H]1N1CCOCC1)c1ccc(Cl)cc1 the results were Tn7 DDE FP inactive and Tn6 DDE FP inactive.
For CC(C)C[C@H]1CN=C(Nc2ccccc2)N1CC1CCCCCC1 the results were Tn7 DDE FP inactive, Tn6 DDE FP inactive, GRK2 inh 58.0, GRK2 inh confirm inactive and FAM quench CP1 inactive.
Screening CN=c1scc(C)n1/N=C/c1ccc(O)cc1 returned Tn7 DDE FP inactive, ABCG2 block inactive, Insulin prom up inactive, Tn6 DDE FP inactive, ABCB1 inh inactive and GRK2 inh inactive.
C=CCn1c(SCC(C)=O)nc2sc3c(c2c1=O)CCC3 was read as Tn7 DDE FP inactive, Tn6 DDE FP inactive and GRK2 inh inactive.
`CCCc1nnc(NC(=O)CCS(=O)(=O)c2ccccc2)s1` gave Tn7 DDE FP inactive, Tn6 DDE FP inactive, GRK2 inh inactive, GRK2 inh confirm inactive and FAM quench CP1 inactive.
Screening C=C(C)C(=O)Nc1cccc(C2=NOC3(C2)C[C@H](C(N)=O)N(C(=O)CC#N)C3)c1 (some centres undefined) returned Insulin prom up inactive, GRK2 inh 67.0, GRK2 inh confirm inactive, Aptamer quench inactive and FAM quench CP1 inactive.
`O=C(O)c1ccccc1-c1c2cc(I)c(=O)c(I)c-2oc2c(I)c(O)c(I)cc12` gave Tn7 DDE FP inactive, Tn6 DDE FP active, GRK2 inh 61, GRK2 inh confirm 80, Aptamer quench inactive, FAM quench CP1 inactive, Tn6 DDE ctr inactive and Tn6 DDE conf 93.
For C/C(=N\N1CCN(Cc2ccc(Cl)cc2)CC1)c1ccc([N+](=O)[O-])cc1 the results were Tn7 DDE FP 15, Tn6 DDE FP inactive, GRK2 inh inactive, Tn7 DDE conf inactive and Tn7 DDE ctr inactive.
Cc1ccc(NC(=O)CN2C(=O)N/C(=C/c3ccc(N4CCOCC4)cc3)C2=O)cc1 was read as Tn7 DDE FP inactive, ABCG2 block inactive, Insulin prom up inactive, Tn6 DDE FP inactive, ABCB1 inh inactive and GRK2 inh inactive.
CC(=O)c1cccc(NC(=O)c2cc(-c3cccs3)on2)c1 was read as Tn7 DDE FP inactive, Tn6 DDE FP inactive, GRK2 inh inactive, GRK2 inh confirm inactive and FAM quench CP1 inactive.
`CCN(C(=O)C(C)N1C(=O)/C(=C/c2ccco2)SC1=S)C1CCS(=O)(=O)C1` (centres undefined) gave Tn7 DDE FP 14, Tn6 DDE FP inactive, GRK2 inh 42, GRK2 inh confirm inactive, FAM quench CP1 inactive, Tn7 DDE conf inactive and Tn7 DDE ctr inactive.
`CCc1ccc(C(C)NC(=O)/C(C#N)=C\c2cn[nH]c2-c2ccccc2)cc1` (centres undefined) gave Tn7 DDE FP 14, ABCG2 block inactive, Insulin prom up inactive, Tn6 DDE FP inactive, ABCB1 inh inactive, GRK2 inh inactive, Tn7 DDE conf inactive and Tn7 DDE ctr inactive.
